# From ChEMBL document CHEMBL2401701, “Notable difference in anti-HIV activity of integrase inhibitors as a consequence of geometric and enantiomeric configurations” (Bioorg Med Chem Lett, 2013)
# Calls of active or inactive are those of the source. No cut-off for these calls is given here.
# How the values were obtained:
# [1] = molecular target: Human immunodeficiency virus type 1 integrase (Human immunodeficiency virus 1) (UniProt Q7ZJM1); assay: (§1) Inhibition of HIV-1 integrase strand transfer activity after 1 hr by ELISA
# How it was run: (§2)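 DNA substrate (20 nM final), serially diluted compound, and recombinant HIV-1 integrase were combined in 20 mM HEPES pH 7.5, 10 mM MgCl₂, 5% PEG, 0.1 mg/mL BSA, 5 mM DTT. The mix was moved to streptavidin plates for 1 h at room temperature, then washed with NaOH/NaCl/EDTA and Tris-EDTA. Detection antibody was applied for 1 h at 37 °C, followed by TMB for 10 min and absorbance at 450 nm.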
# [2] = molecular target: Human immunodeficiency virus type 1 integrase (Human immunodeficiency virus 1, UniProt Q7ZJM1); assay: as §1; how it was run: as §2
# [3] = tested on: Human immunodeficiency virus 1; assay: Antiviral activity against Human immunodeficiency virus 1 NL4-3 infected in human MAGI cells after 6 days by beta-galactosidase reporter gene assay; format: functional, organism-based; settings: Human immunodeficiency virus 1, NL4-3, MAGI, 144 h
# How it was run: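 MAGI cells carrying an LTR-β-galactosidase reporter were infected with HIV-1 in the presence of compound. After 6 days post-infection, cells were lysed and β-galactosidase activity was read by chemiluminescence. Values are means of three determinations.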
# [4] = Cytotoxicity against human MAGI cells by MTS assay; format: cell-based
# Liver microsomes [5] = assay: Metabolic stability in human liver microsomes assessed as retention time of parent compound at 50 uM by HPLC-UV analysis; format: ADME, Microsome
# How it was run: (§3)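 Pooled mixed-gender human liver microsomes (0.5 mg/mL protein) were incubated with 2 mM NADPH, 0.5 U/mL G-6-P-DH, 5 mM MgCl₂ and 5 mM G-6-P in 100 mM potassium phosphate pH 7.4. After 3 min preincubation at 37 °C, NADPH was added to start the reaction, which ran 60 min. Samples taken at 0, 15, 30, 45 and 60 min were quenched with ice-cold acetonitrile, then run on reversed-phase C18 HPLC (phosphate pH 6.5/acetonitrile gradient) with UV at 360 nm. Data are mean ± SD of three.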
# CYP3A4 [6] = molecular target: T1, CYP3A4 (Homo sapiens, UniProt P08684); assay: Activity at CYP3A4 in human liver microsomes using testosterone as substrate at 12.5 uM preincubated for 3 mins prior to NADPH addition by HPLC-UV analysis relative to control; format: ADME, Microsome; settings: probe testosterone, read-out: Activity
# How it was run: (§4)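 Pooled mixed-gender human liver microsomes in 100 mM potassium phosphate (pH 7.4) with 5 mM MgCl₂, probe substrate at its Km-based level, and test compound. Final volume 100 µL. Preincubated 3 min at 37 °C, then started with 2 mM NADPH (final). Metabolite was read by HPLC-UV: 6β-hydroxytestosterone at 254 nm, 4-hydroxytriazolam at 260 nm, dextrorphan at 278 nm. Activity is given as % of control (100%), mean ± SD of three.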
# CYP2D6 [7] = molecular target: T2, CYP2D6 (Homo sapiens, UniProt P10635); assay: Activity at CYP2D6 in human liver microsomes using dextromethorphan as substrate at 25 uM preincubated for 3 mins prior to NADPH addition by HPLC-UV analysis relative to control; format: ADME, Microsome; settings: probe dextromethorphan, read-out: Activity; how it was run: as §4
# [8] = Half life in human liver microsomes at 50 uM preincubated for 3 mins prior to NADPH addition measured after 60 mins by HPLC analysis; format: ADME, Microsome; how it was run: as §3
# CYP3A4 [9] = molecular target: T1, CYP3A4; assay: Activity at CYP3A4 in human liver microsomes using triazolam as substrate at 12.5 uM preincubated for 3 mins prior to NADPH addition by HPLC-UV analysis relative to control; format: ADME, Microsome; settings: probe triazolam, read-out: Activity; how it was run: as §4
# CYP3A4 [10] = molecular target: T1, CYP3A4; assay: Activity at CYP3A4 in human liver microsomes using triazolam as substrate at 50 uM preincubated for 3 mins prior to NADPH addition by HPLC-UV analysis relative to control; format: ADME, Microsome; settings: probe triazolam, read-out: Activity; how it was run: as §4
# CYP2D6 [11] = molecular target: T2, CYP2D6; assay: Activity at CYP2D6 in human liver microsomes using dextromethorphan as substrate at 50 uM preincubated for 3 mins prior to NADPH addition by HPLC-UV analysis relative to control; format: ADME, Microsome; settings: probe dextromethorphan, read-out: Activity; how it was run: as §4
# CYP2D6 [12] = molecular target: T2, CYP2D6; assay: Activity at CYP2D6 in human liver microsomes using dextromethorphan as substrate at 12.5 uM preincubated for 3 mins prior to NADPH addition by HPLC-UV analysis relative to control; format: ADME, Microsome; settings: probe dextromethorphan, read-out: Activity; how it was run: as §4
# CYP3A4 [13] = molecular target: T1, CYP3A4; assay: Activity at CYP3A4 in human liver microsomes using triazolam as substrate at 25 uM preincubated for 3 mins prior to NADPH addition by HPLC-UV analysis relative to control; format: ADME, Microsome; settings: probe triazolam, read-out: Activity; how it was run: as §4
# CYP3A4 [14] = molecular target: T1, CYP3A4; assay: Activity at CYP3A4 in human liver microsomes using testosterone as substrate at 25 uM preincubated for 3 mins prior to NADPH addition by HPLC-UV analysis relative to control; format: ADME, Microsome; settings: probe testosterone, read-out: Activity; how it was run: as §4
# Liver microsomes [15] = assay: Metabolic stability in human liver microsomes assessed as retention time of metabolite at 50 uM by HPLC-UV analysis; format: ADME, Microsome; how it was run: as §3
# T2 sequence (P10635 whole entry): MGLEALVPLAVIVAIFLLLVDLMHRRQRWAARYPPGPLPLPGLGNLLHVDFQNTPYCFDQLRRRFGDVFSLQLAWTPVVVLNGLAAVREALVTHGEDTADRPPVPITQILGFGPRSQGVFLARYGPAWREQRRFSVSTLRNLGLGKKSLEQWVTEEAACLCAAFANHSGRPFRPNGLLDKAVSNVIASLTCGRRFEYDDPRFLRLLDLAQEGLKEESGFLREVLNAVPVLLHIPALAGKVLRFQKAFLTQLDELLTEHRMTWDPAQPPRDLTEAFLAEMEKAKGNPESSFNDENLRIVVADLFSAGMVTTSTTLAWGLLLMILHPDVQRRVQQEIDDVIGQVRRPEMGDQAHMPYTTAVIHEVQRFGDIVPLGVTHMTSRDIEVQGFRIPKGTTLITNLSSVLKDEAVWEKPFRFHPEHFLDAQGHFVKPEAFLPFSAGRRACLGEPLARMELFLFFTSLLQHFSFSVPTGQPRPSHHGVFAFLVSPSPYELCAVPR
# T1 sequence (P08684 whole entry): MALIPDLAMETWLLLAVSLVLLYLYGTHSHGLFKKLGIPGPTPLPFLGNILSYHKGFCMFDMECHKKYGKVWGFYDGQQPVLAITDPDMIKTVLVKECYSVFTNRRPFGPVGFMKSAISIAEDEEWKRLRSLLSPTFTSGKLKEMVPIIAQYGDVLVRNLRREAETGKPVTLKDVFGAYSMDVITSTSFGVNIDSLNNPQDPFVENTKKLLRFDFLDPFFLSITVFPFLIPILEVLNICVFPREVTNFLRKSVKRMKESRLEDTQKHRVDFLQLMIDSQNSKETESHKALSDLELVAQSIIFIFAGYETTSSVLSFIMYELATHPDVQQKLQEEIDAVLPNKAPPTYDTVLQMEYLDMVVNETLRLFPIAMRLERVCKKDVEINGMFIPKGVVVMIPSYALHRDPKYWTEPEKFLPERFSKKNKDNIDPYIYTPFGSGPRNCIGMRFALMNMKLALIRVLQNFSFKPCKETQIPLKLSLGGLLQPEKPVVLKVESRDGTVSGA
# Chain of Human immunodeficiency virus type 1 integrase (Human immunodeficiency virus 1) (Q7ZJM1 as listed by the source): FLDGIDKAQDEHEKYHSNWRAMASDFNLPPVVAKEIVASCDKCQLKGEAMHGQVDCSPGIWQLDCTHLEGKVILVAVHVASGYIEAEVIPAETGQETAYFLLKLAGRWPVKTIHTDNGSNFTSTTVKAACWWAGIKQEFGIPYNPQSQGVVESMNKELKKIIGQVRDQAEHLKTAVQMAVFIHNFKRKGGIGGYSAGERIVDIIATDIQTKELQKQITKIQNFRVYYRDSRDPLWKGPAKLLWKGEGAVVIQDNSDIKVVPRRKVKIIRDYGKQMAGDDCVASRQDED
# Chain of Human immunodeficiency virus type 1 integrase (Q7ZJM1 whole entry): as the sequence (Q7ZJM1 as listed by the source) above
compound,measurement,setting,value
O=C(/C=C(\O)c1cc(Cc2ccc(F)cc2F)cn(Cc2ccccc2F)c1=O)C(=O)N[C@@H]1CCC[C@@H]1O (racemic),inhibition,[1],inactive
O=C(/C=C(\O)c1cc(Cc2ccc(F)cc2F)cn(Cc2ccccc2F)c1=O)C(=O)N[C@@H]1CCC[C@H]1O (racemic),IC50,[2],48 nM
O=C(/C=C(\O)c1cc(Cc2ccc(F)cc2F)cn(Cc2ccccc2F)c1=O)C(=O)N[C@@H]1CCC[C@H]1O,EC50,[3],42.2 nM
same,EC90,[3],871 nM
same,CC50,[4],137000 nM
O=C(/C=C(\O)c1cc(Cc2ccc(F)cc2F)cn(Cc2ccccc2F)c1=O)C(=O)N[C@H]1CCC[C@@H]1O,Retention_time,Liver microsomes [5],10.48 min
same,activity at 12.5 µM,CYP3A4 [6],109%
same,activity at 25 µM,CYP2D6 [7],87%
same,half-life at 50 µM,[8],2 h
same,activity at 12.5 µM,CYP3A4 [9],124%
same,EC50,[3],25.1 nM
same,EC90,[3],415 nM
same,CC50,[4],40400 nM
same,activity at 50 µM,CYP3A4 [10],100%
same,activity at 50 µM,CYP2D6 [11],87%
same,activity at 12.5 µM,CYP2D6 [12],86%
same,activity at 25 µM,CYP3A4 [13],98%
same,activity at 25 µM,CYP3A4 [14],97%
same,Retention_time,Liver microsomes [15],9.1 min
